# Data reported in ChEMBL document CHEMBL1141102, “Structure-activity studies of peptides from the "hot-spot" region of human CD2 protein: development of peptides for immunomodulation” (2005).
# Where a SMILES comes first, the peptide text is derived from it. Bridges are numbered along the chain shown (N, C = ends). [ ]: non-standard residue; d: D form. The star is where a group is joined. Pen = CC(C)(S)[C@H](N)C(=O)O; Acm = CC(=O)NC*
# System: not listed separately
# Test: Percent inhibition of CD58 and CD2 interaction in caco-2 and Jurkat cell adhesion assay at 90 uM
# Assay type: functional
# Details: Homo sapiens
# How it was run: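 Confluent Caco-2 monolayers (passages 50–60, human CD58) preincubated with peptide in MEM-α at 37 °C for 30 min. Jurkat cells (CD2), loaded with 2 μM BCECF at 37 °C for 1 h, then added at 1×10^6 cells/well for 45 min at 37 °C. Nonadherent cells washed off with PBS; bound cells lysed in 2% Triton X-100/0.2 N NaOH. Background-corrected fluorescence read; percent inhibition; mean of three experiments.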
row,Molecule,inhibition at 90 µM
1,CC[C@H](C)[C@@H]1NC(=O)[C@@H](N)C(C)(C)SSC[C@@H](C(=O)O)NC(=O)[C@H](CC(C)C)NC(=O)[C@H](C(C)C)NC(=O)[C@H](CC(N)=O)NC(=O)[C@H](CCCCN)NC(=O)CNC(=O)[C@H](CCCCN)NC(=O)[C@H]([C@@H](C)O)NC(=O)[C@H](CC(=O)O)NC(=O)[C@H](Cc2ccc(O)cc2)NC1=O,50%
2,C[C@@H](O)[C@@H]1NC(=O)[C@@H](CC(=O)O)NC(=O)[C@H](Cc2ccc(O)cc2)NC(=O)[C@@H](CCCCN)NC(=O)CNC(=O)[C@@H](CCCCN)NC1=O,20%
3,NCCCC[C@@H]1NC(=O)[C@@H](CCC(=O)O)NC(=O)[C@H](CCCCN)NC(=O)[C@@H](CCCN=C(N)N)NC(=O)[C@H](Cc2ccccc2)NC(=O)[C@@H](CCC(=O)O)NC1=O,25%
4,CC(=O)NCSC[C@H](NC(=O)[C@H](Cc1ccccc1)NC(=O)[C@@H](NC(=O)[C@H](CCC(=O)O)NC(=O)[C@H](CCCCN)NC(=O)[C@H](CCC(=O)O)NC(=O)[C@H](CCCCN)NC(=O)[C@H](CCCN=C(N)N)NC(=O)[C@H](Cc1ccccc1)NC(=O)[C@H](CCC(N)=O)NC(=O)[C@H](C)NC(=O)[C@@H](N)C(C)(C)SCNC(C)=O)[C@@H](C)O)C(=O)O (H-[Pen](Acm)AQFRKEKETFC(Acm)-OH),25%
5,C[C@@H]1NC(=O)[C@@H](N)C(C)(C)SSC[C@@H](C(=O)O)NC(=O)[C@H](Cc2ccccc2)NC(=O)[C@H]([C@@H](C)O)NC(=O)[C@H](CCC(=O)O)NC(=O)[C@H](CCCCN)NC(=O)[C@H](CCC(=O)O)NC(=O)[C@H](CCCCN)NC(=O)[C@H](CCCN=C(N)N)NC(=O)[C@H](Cc2ccccc2)NC(=O)[C@H](CCC(N)=O)NC1=O (H-[Pen]AQFRKEKETFC-OH; disulfide 1-12),50%
6,H-SIYDTKGKNVLE-NH2,25%

# Molecular target: T1, Lymphocyte function-associated antigen 3 (Homo sapiens) (UniProt P19256)
# T1 sequence (whole entry): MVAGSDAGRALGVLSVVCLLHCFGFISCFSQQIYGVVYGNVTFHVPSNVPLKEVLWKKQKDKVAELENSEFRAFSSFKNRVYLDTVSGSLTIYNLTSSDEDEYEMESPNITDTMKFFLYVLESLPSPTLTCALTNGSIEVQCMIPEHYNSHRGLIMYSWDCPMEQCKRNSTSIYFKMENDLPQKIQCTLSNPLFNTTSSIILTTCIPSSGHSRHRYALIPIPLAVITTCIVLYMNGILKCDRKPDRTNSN
# Test: Percent inhibition of E-rossette formation in sheep red blood cells at 200 uM on incubation with T-cells; range 5-15%
# Assay type: functional, cell-based
# Details: Ovis aries
# How it was run: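 Sheep RBCs treated with AET at 37 °C for 15 min, used as 0.5% suspension. Peptide serially diluted in PBS, incubated with the SRBCs at 37 °C for 30 min, then Jurkat cells (2×10^6 cells/mL) added for 15 min. Cells pelleted and held at 4 °C for 1 h. Rosettes counted by hemocytometer on at least 200 cells; percent inhibition; mean of three independent experiments.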
row,Molecule,inhibition
1,H-SIYDTKGKNVLE-NH2,15%
